This is an account of results in ChEMBL document CHEMBL4007422 (J Med Chem, 2017).

Molecules are shown by their SMILES. The source made the active and inactive calls. No cut-off for these calls is given here.

Data set [1] relates to Rattus norvegicus. As to the kind of experiment: Reversal of time-induced amnesia in Wistar rat at 1 to 3 mg/kg, sc administered 60 mins prior to testing measured for 3 mins by object recognition test. Type of data set: functional, organism-based.
A short description of data set [2]: Cmax in Wistar rat at 10 mg/kg, po by LC-MS/MS analysis. The data set is classed as ADME, organism-based. Further details: dose 10 mg/kg, route oral. Conditions: in vivo.
Data set [3] deals with T1, 5-hydroxytryptamine receptor 6 (Homo sapiens, UniProt P50406). As to the kind of experiment: Displacement of [3H]-LSD from recombinant human 5-HT6 receptor expressed in HEK293 cells after 60 mins. Type of data set: cell-based. In general terms: Loss of bound radioactivity is the signal in a displacement assay; it reports binding, not function.
Data set [4] can be described thus: Half life in Wistar rat at 10 mg/kg, iv by LC-MS/MS analysis. The conditions noted are these: in vivo. The data set is classed as ADME, organism-based.
Data set [5] has as its target T2, 5-hydroxytryptamine receptor 2C (Homo sapiens) (UniProt P28335).
T2 sequence (whole entry): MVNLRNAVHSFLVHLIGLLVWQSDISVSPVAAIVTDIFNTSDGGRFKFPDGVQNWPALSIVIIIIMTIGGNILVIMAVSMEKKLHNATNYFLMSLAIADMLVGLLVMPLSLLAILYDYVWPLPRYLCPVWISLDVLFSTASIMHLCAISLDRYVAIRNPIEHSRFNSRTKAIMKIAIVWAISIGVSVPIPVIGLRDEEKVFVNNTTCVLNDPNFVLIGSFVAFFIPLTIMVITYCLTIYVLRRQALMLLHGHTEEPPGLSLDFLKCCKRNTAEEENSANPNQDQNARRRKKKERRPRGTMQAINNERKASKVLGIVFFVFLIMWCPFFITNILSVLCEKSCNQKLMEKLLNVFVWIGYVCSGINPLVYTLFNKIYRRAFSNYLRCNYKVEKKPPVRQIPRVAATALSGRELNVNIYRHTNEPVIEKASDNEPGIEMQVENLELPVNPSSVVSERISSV
As to the kind of experiment: Displacement of [3H]-Mesulergine from recombinant human 5-HT2C receptor expressed in HEK293 cell membranes after 180 mins by microbeta scintillation counting analysis.

Data set [6] can be described thus: (§1) AUC (0 to t) in Wistar rat at 10 mg/kg, po by LC-MS/MS analysis. The data set is classed as ADME, organism-based. The conditions noted are these: Wistar, in vivo.
Data set [7] concerns the target T1, 5-hydroxytryptamine receptor 6. The data set is described as follows: Antagonist activity at recombinant human 5-HT6 receptor expressed in CHO cells assessed as inhibition of 5-HT stimulated cAMP accumulation after 4 hrs by luciferase reporter gene assay relative to control. The data set is classed as functional, cell-based. In outline:
(§2)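 Stable CHO line expressing recombinant human 5-HT6 receptor with a pCRE-luciferase reporter, a nonradioactive cell-based format. Output is Kb (nM), the mean of duplicate experiments, with Imax (%) also reported.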
Background: cAMP levels reflect the balance of adenylyl cyclase and phosphodiesterase activity.

Data set [8] addresses 5-hydroxytryptamine receptor 7 (Rattus norvegicus) (UniProt P32305). The data set is described as follows: Binding affinity to recombinant rat 5-HT7 receptor expressed in CHOK1 cells assessed as inhibition of 5-HT stimulated cAMP accumulation after 4 hrs by luciferase reporter gene assay. Type of data set: cell-based.
Data set [9] concerns the target T1, 5-hydroxytryptamine receptor 6. The data set is described as follows: Antagonist activity at recombinant human 5-HT6 receptor expressed in CHO cells assessed as inhibition of 5-HT stimulated cAMP accumulation after 4 hrs by luciferase reporter gene assay. The data set is classed as functional, cell-based. In outline: as §2
Data set [10] is described as follows: Clearance in Wistar rat at 10 mg/kg, iv by LC-MS/MS analysis. The data set is classed as ADME, organism-based. The conditions noted are these: in vivo.
Data set [11] is described as follows: Apparent volume of distribution in Wistar rat at 10 mg/kg, iv by LC-MS/MS analysis. The data set is classed as ADME, organism-based. The conditions noted are these: in vivo, read-out: Vz.
Data set [12] deals with 5-hydroxytryptamine receptor 2A (Homo sapiens) (UniProt P28223). The data set is described as follows: Displacement of [3H]-Ketanserine from recombinant human 5-HT2A receptor expressed in CHOK1 cell membranes after 60 mins by microbeta scintillation counting analysis.
In data set [13] the target is 5-hydroxytryptamine receptor 4 (Homo sapiens) (UniProt Q13639). As to the kind of experiment: Displacement of [3H]-GR113808 from recombinant human 5-HT4B receptor expressed in Chem1 cell membranes after 120 mins by microbeta scintillation counting analysis.
Data set [14] in a line: (§3) Oral bioavailability in Wistar rat at 10 mg/kg by LC-MS/MS analysis. The data set is classed as ADME, organism-based. The conditions noted are these: Wistar, in vivo.
Data set [15] deals with T3, 5-hydroxytryptamine receptor 1A (Homo sapiens) (UniProt P08908).
T3 sequence (whole entry): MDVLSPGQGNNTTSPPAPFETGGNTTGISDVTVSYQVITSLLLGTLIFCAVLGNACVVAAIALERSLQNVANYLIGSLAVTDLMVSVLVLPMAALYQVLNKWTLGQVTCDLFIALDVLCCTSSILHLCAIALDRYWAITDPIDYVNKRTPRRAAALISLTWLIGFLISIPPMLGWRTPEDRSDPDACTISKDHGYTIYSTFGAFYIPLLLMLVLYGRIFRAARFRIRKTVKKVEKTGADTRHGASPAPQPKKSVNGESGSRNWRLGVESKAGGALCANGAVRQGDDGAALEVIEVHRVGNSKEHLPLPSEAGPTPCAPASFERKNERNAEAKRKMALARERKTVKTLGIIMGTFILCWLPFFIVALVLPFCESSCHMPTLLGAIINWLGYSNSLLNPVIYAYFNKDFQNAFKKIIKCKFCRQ
As to the kind of experiment: Displacement of [3H]-8-OH-DPAT from recombinant human 5-HT1A receptor expressed in HEK293 EBNA cell membranes after 120 mins by microbeta scintillation counting analysis.

The next data set addresses Cytochrome P450 2D6 (Homo sapiens, UniProt P10635). As to the kind of experiment: Inhibition of CYP2D6 in human liver microsomes in presence of NADPH by LC-MS/MS analysis.
Data set [16] can be described thus: Ratio of drug uptake in Wistar rat brain to plasma at 10 mg/kg, po by LC-MS/MS analysis. The data set is classed as ADME, organism-based. Conditions: read-out: BPR.
The target in the next data set is Cytochrome P450 3A4 (Homo sapiens, UniProt P08684).
Data set [17] concerns Rattus norvegicus. As to the kind of experiment: Reversal of time-induced amnesia in Wistar rat at 10 mg/kg, po administered 60 mins prior to testing measured for 3 mins by object recognition test. Type of data set: functional, organism-based. In outline: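 Time-induced object recognition task in rats. Oral dosing at 1, 3 and 10 mg/kg given 60 min before the test; vehicle water for injection 1 mL/kg p.o.; n = 7−12/group. Exploration of novel versus familiar object compared by paired t-test.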

In data set [18] the test system is Rattus norvegicus. The data set is described as follows: Increase in acetylcholine level in Wistar rat ventral hippocampus at 1 mg/kg, sc after 4 hrs in presence of 1 mg/kg of donepezil administered sc by LC-MS/MS based microdialysis method relative to control. Type of data set: functional.
For data set [19], the system named is Rattus norvegicus. The description is as §1. The conditions noted are these: in vivo. The data set is classed as ADME, organism-based.
Data set [20] relates to Rattus norvegicus. Described as §3. The data set is classed as ADME, organism-based. Conditions: in vivo.

Cytochrome P450 2D6, sequence (P10635 whole entry): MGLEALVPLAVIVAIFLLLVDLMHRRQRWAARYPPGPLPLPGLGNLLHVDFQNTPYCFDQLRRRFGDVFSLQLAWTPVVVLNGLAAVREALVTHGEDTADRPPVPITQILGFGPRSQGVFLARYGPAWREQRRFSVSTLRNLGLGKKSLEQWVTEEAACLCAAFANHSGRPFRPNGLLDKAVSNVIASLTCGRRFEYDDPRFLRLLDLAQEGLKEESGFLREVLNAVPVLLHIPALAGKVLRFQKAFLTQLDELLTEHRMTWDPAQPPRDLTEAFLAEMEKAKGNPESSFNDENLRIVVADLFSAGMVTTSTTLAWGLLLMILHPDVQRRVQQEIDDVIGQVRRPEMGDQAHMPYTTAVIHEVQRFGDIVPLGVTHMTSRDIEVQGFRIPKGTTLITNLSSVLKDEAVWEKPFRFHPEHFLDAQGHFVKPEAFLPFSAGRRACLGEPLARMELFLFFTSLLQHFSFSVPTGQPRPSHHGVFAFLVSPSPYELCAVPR
T1 sequence (P50406 whole entry): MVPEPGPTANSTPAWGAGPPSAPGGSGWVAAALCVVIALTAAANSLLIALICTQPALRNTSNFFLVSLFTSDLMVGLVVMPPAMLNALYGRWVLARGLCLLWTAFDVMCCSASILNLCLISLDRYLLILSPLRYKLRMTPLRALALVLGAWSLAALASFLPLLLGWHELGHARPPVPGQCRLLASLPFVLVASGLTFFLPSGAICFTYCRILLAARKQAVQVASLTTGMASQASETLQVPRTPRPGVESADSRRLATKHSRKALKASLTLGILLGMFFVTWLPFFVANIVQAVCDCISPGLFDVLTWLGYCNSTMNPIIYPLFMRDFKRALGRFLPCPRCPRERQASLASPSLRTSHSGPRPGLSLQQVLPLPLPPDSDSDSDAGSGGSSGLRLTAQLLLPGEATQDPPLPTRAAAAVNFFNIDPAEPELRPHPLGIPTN
Cytochrome P450 3A4, sequence (P08684 whole entry): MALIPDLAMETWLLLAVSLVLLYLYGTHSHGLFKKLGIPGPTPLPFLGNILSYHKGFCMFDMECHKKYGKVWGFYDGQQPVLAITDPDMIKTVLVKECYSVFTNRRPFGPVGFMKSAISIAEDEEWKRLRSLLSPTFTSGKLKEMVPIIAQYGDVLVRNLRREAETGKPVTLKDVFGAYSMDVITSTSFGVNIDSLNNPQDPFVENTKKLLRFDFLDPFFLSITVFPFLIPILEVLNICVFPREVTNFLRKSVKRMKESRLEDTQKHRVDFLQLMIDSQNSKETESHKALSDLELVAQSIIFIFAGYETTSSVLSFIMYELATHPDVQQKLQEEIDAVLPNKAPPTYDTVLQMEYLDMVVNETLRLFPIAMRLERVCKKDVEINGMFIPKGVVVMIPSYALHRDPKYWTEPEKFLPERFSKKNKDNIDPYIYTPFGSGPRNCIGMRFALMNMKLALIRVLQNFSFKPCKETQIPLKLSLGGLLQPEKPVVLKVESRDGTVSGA
5-hydroxytryptamine receptor 4 (Homo sapiens), sequence (Q13639 whole entry): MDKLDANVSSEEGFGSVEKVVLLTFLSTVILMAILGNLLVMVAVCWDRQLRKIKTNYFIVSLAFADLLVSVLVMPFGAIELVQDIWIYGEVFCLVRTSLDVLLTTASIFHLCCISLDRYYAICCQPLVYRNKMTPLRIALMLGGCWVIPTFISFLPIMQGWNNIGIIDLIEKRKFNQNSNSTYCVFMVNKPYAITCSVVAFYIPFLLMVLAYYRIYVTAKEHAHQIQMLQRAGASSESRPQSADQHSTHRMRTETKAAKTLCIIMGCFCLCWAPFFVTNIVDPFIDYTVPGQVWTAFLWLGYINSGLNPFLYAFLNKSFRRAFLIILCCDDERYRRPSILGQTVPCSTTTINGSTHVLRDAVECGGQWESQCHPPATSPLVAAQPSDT
5-hydroxytryptamine receptor 7 (Rattus norvegicus), sequence (P32305 whole entry): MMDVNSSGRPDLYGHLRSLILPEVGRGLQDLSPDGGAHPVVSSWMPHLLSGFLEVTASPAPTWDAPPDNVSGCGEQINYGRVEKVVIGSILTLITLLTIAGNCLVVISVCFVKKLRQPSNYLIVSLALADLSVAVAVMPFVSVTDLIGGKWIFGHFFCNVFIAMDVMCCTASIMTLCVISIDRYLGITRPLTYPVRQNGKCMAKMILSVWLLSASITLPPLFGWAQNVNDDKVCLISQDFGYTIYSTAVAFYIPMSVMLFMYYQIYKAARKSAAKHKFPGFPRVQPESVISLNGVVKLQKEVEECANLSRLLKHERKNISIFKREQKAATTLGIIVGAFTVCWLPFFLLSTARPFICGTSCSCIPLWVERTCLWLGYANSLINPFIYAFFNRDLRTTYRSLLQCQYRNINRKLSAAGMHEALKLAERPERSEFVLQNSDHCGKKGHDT
5-hydroxytryptamine receptor 2A (Homo sapiens), sequence (P28223 whole entry): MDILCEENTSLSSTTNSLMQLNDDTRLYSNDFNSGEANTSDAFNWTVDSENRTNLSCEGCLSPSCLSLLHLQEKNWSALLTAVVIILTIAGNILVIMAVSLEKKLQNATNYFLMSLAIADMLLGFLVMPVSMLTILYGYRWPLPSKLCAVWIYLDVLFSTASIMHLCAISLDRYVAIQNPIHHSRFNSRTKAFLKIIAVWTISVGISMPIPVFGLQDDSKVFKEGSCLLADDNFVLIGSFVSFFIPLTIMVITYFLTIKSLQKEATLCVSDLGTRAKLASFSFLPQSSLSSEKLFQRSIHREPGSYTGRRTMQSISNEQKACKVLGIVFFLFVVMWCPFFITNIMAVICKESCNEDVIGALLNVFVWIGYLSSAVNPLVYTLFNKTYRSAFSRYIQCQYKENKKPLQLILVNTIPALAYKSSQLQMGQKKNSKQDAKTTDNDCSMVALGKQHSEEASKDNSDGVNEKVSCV

`CN(C)CCCOc1ccc2[nH]nc(S(=O)(=O)c3cccc4ccccc34)c2c1`: the outcome with Rattus norvegicus [1] was Active.

`CN1CCN(Cc2cn(S(=O)(=O)c3ccc(F)cc3)c3ccccc23)CC1` displayed a Cmax in [2] of 125 ng/mL. Also, the Ki in data set [3] was found to be 0.00876 µM. Also, the half-life in data set [4] was 1.5 h. Moreover, the outcome in data set [5], in data set [8], in [13] and in data set [15] was inactive. In data set [6], this molecule registered an AUC(0-t) of 221 ng·h/mL. Moreover, the Imax in data set [7] was determined as 98%. For the same molecule, the Kb in [9] came to 0.0123 µM. In data set [10], this molecule came in with a clearance of 75 mL/min/kg. Further, the Vd in data set [11] turned out to be 6.3 L/kg. The outcome in [12] was Active. Also, the bioavailability in data set [14] came to 17.5%.

The molecule `COc1cccc2c1c(CN1CCN(C)CC1)cn2S(=O)(=O)c1ccc(C(C)C)cc1.Cl.Cl` displayed a Cmax in data set [2] of 45.6 ng/mL. Moreover, on Cytochrome P450 2D6, the IC50 was 9.7 µM. For the same molecule, the Ki in [3] worked out at 0.0116 µM. In addition, in data set [4], the half-life is 2.12 h. Besides, the result in data set [5], in [8], in [13] and in data set [15] was inactive. In data set [6], this molecule returned an AUC(0-t) of 138 ng·h/mL. For the same molecule, the Imax in [7] was 98%. Further, the Kb in data set [9] was determined as 0.0098 µM. For the same molecule, the clearance in data set [10] came to 65 mL/min/kg. Also, in [11], the Vd turned out to be 6.1 L/kg. Further, the result in data set [12] was Active. For the same molecule, in data set [14], the bioavailability was found to be 10.7%.

Consider `CC(C)c1ccc(S(=O)(=O)n2cc(CN3CCN(C)CC3)c3cc(F)ccc32)cc1.Cl.Cl`, for which the concentration in data set [2] peaked (Cmax) at 1900 ng/mL. In addition, the Kp in [16] is 0.95. Further, the results for the IC50 at Cytochrome P450 2D6 and against Cytochrome P450 3A4 were 7.7 µM and 1.4 µM, respectively. In addition, in data set [3], the Ki amounted to 0.004 µM. In data set [4], this molecule gave a half-life of 1.93 h. Besides, the outcome in data set [5], in [8], in [13] and in data set [15] was inactive. Moreover, the result (in the data set with Rattus norvegicus [17]; in data set [12]) was Active. This molecule also showed an AUC(0-t) in data set [6] of 7740 ng·h/mL. Further, the Imax in data set [7] came out at 99%. Also, the Kb in [9] was found to be 0.014 µM. Moreover, the clearance in data set [10] came to 19.5 mL/min/kg. In data set [11], the Vd amounted to 3.2 L/kg. Further, the bioavailability in [14] came out at 91.4%.

`CC12CC3CC(C)(C1)CC(N)(C3)C2` [MEMANTINE]: the Activity in the data set on Rattus norvegicus [18] is given as 1203%.

Regarding `CN1CCN(Cc2cn(S(=O)(=O)c3ccccc3)c3ccccc23)CC1.Cl.Cl`, the highest level in data set [2] (Cmax) was 1220 ng/mL. Moreover, the Kp in [16] stood at 0.82. The IC50 at Cytochrome P450 2D6 and against Cytochrome P450 3A4 was more than 10 µM in each case. Also, the half-life in [4] is 0.89 h. Besides, the result in data set [5], in [8], in [13] and in data set [15] was inactive. The outcome (in the data set on Rattus norvegicus [17]; in [12]) was Active. In addition, the AUC(0-t) in [6] came to 2220 ng·h/mL. In [10], this molecule returned a clearance of 14.9 mL/min/kg. The Vd in data set [11] amounted to 1.2 L/kg. The bioavailability in data set [14] stood at 21.4%.

In turn, `COc1ccc2c(c1)c(CN1CCCN(C)CC1)cn2S(=O)(=O)c1ccc(C(C)C)cc1.Cl.Cl` gave a Cmax in [2] of 22 ng/mL. Moreover, the IC50 came to 1.9 µM at Cytochrome P450 2D6 and 2.2 µM against Cytochrome P450 3A4. The molecule also had a half-life in data set [4] of 5.7 h. The outcome in data set [5], in data set [8], in [13] and in data set [15] was inactive. Moreover, the AUCt in the data set on Rattus norvegicus [19] is 157 ng·h/mL. The Vd in data set [11] is 49.5 L/kg. Further, in data set [12], the result was Active. In the data set on Rattus norvegicus [20], this molecule showed an F of 4%.

On to `COc1ccc2c(c1)c(CN1CCN(C)CC1)cn2S(=O)(=O)c1ccc(C(C)C)cc1.CS(=O)(=O)O.CS(=O)(=O)O`, for which the Cmax in data set [2] worked out at 56.4 ng/mL. Besides, the IC50 at Cytochrome P450 2D6 amounted to 33.5 µM; at Cytochrome P450 3A4, 1.85 µM. The same molecule gave a half-life in data set [4] of 1.12 h. The outcome in data set [5], in [8], in data set [13] and in data set [15] was inactive. The molecule also returned an AUC(0-t) in [6] of 151 ng·h/mL. The molecule further displayed a clearance in data set [10] of 54 mL/min/kg. Besides, in data set [11], the Vd stood at 5.3 L/kg. The result in [12] was Active. Besides, the bioavailability in data set [14] stood at 4.9%.

The term Cmax denotes the highest concentration seen after dosing. By Ki is commonly meant the equilibrium dissociation constant of an inhibitor or competing ligand from its target. As usually defined, the half-life is the time in which the quantity being followed falls by half. A high value points to slow decline. In general, AUC(0-t) refers to the area under the concentration-time curve up to a stated or last time point. Higher therefore signals more exposure. As usually defined, the Kb is the affinity of an antagonist, worked out from how it opposes an agonist. In general, clearance refers to the rate of elimination divided by the concentration. Low values mean inefficient removal, high ones efficient removal. Usually bioavailability stands for dose-corrected exposure relative to a reference, in per cent. In general, IC50 refers to the midpoint of a concentration-inhibition curve.
